Test results as given in the EternaBench riboswitch data.

Tested on: MS2 coat protein
Experiment: apparent Kd, MS2 coat protein; higher = weaker binding; RNA-MaP array; FMN 200 µM where present
Procedure, shortened: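 Two titrations, one without ligand and one with constant ligand, were run with SNAP-549-labelled MS2 coat protein from 0.7 or 1.5 nM, doubling to 3 µM. The targets were designs transcribed by stalled E. coli RNA polymerase on Illumina sequencing-chip clusters, in 100 mM Tris-HCl pH 7.5, 80 mM KCl, 4 mM MgCl2, BSA, DTT, yeast tRNA and Tween-20. The apparent Kd is the median of filtered per-cluster binding-curve fits, with green signal normalised to red-channel RNA signal and control-cluster median Fmax.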

[1] = designed as: OFF switch for flavin mononucleotide, no ligand
[2] = ligand present: flavin mononucleotide, designed as: OFF switch for flavin mononucleotide
[3] = designed as: ON switch for flavin mononucleotide, no ligand
[4] = ligand present: flavin mononucleotide, designed as: ON switch for flavin mononucleotide

| Sequence | apparent Kd [1] [µM] | apparent Kd [2] [µM] | apparent Kd [3] [µM] | apparent Kd [4] [µM] |
| --- | --- | --- | --- | --- |
| GUGUACAGAGGAUAUACUGGAGCUAGGAAACUAGCAACCUCACAUGAGGAUCACCCAUGUAGAAGGCUGUACAC | 0.402 | 0.0258 |  |  |
| GUCACACACCGCUCCGUGUCUGACAUGAGGAUCACCCAUGUGAGAAGGUAGCGUCGCAGUGACGUUAAGGAUAUCACGUACAGA | 0.00481 | 0.0052 |  |  |
| UUUGUUUAUGUGAGGAUAUACUGUUUGUUUUGUUUGUAGAAGGUACAUGAGGAUCACCCAUGUUUUGUUUUUUU | 0.0228 | 0.0205 |  |  |
| CCUAUGUGAGGAUAUGUCUGGUCUUCUUUUGUUUUUUACAGACAGAAGGCACAUGAGGAUCACCCAUGUCAGAC | 0.0168 | 0.0244 |  |  |
| GUGCCUUGGGAGAAGGCCCAAUGCAAAGCAUAGGGAGGAUAUUCAUAUAAUAAAUAAACAUGAGGAUCACCCAUGUGGCACAAA |  |  | 0.479 | 0.0333 |
| AUGUUGCGAGGAUAUAUUUAAUGGAUGAUAUUUAUUAGGGAACAUGAGGAUCACCCAUGUAGAAGGUGCAUAAC | 0.0637 | 0.087 |  |  |
| AUCUGACAUGAGGAUCACCCAUGUAUUCGAGCAUGAGGAUAUAUGACUCGUCAUCGGCGGAUAGAAGGCAUGGUUG |  |  | 0.0975 | 0.189 |
| UGAACUAUGUAGAAGGCCCAUAUUUAUAUAUAGGGAGGAUAUACAUGAGGAUCACCCAUGUAUAGAGCAAGAGGACUUGUCAGU | 0.00634 | 0.00707 |  |  |
| CGCCCGUAAGGAUAUACAUGAGGAUCACCCAUGUCGGUAACCGAAGGGCGAUACCUUUGUAGAAGGUACUGCGU | 0.0148 | 0.0137 |  |  |
| AAGCGACGAGGAUAUCGGUGGCUGAACAUGAGGAUCACCCAUGUGAACCGAUGGCAGUGUCGAGAAGGUGUUGAGU | 0.0139 | 0.0161 |  |  |
| GAGUUACAUGAGGAUCACCCAUGUUGUUGUGGAUAAGGAUAUAUGGUAGGAAGAGGAAUGAUAGAAGGUAUUAGGG |  |  | 0.0462 | 0.04 |
| CGACACAUGAGGGUCUCCCAUGACAUGAGGAUCACCCAUGUGCAGGAUAUACGUGUGAUGGUAUAGUAGAAGGGCACUCUAUGU | 0.0416 | 0.058 |  |  |
| GGGUACAUCGGAGGAUAUCAUGUAUAUACAUGAGGAUCACCCAUGUCGUACGAGAGUACGGAGAUUGAGAAGGCCGAUGUACCG |  |  | 0.0394 | 0.0144 |
| UGCACAUGAGGAUCACCCAUGUAUUGUUCGGUUAAUAGAAGUGAGGAUAUGCUUAAAAUAAGGUAGCAGAAGGCACUGGGUUCA |  |  | 0.0278 | 0.0295 |
| AAGGUGUUAGGAUAUCGGAGUUUGAGGCAGACGGGAAUUUUCGAGAAGGAACAUGAGGAUCACCCAUGUAGUAU | 0.0241 | 0.0248 |  |  |
| CAUACACAUGAGGAUCACCCAUGUGAGGAUAUGCGUACGUUGUCCGUAGGCGACGUGCGCAGAAGGCGCGAGGU | 0.0377 | 0.0359 |  |  |
| AAUUAGUGAGGAUAUUUUAACAGUGGCAGUAGCCAGUGCAUGAAGAAGGCACAUGAGGAUCACCCAUGUUAUAA | 0.101 | 0.0915 |  |  |
| CCGAAUGUCACAGGAUAUGGUCCGGGCACGGGACCAGAAGGGUGAUCUCACAUGAGGAUCACCCAUGUGCAGGCGUUAGGCUGC |  |  | 0.0186 | 0.086 |
| AAACUGUGAGGAUAUGGUGAGUAGUGCCUGAGCGCUGCUCACCAGAAGGCACAUGAGGAUCACCCAUGUAUAAA | 0.0255 | 0.0747 |  |  |
| AGAAAGUGAGGAUAUACAUGAGGAUCACCCAUGUAGAACGAGAGUUAUAAAAAUGGAAGUAGAAGGCGCAAAAG | 0.0371 | 0.0372 |  |  |
| UGAUAGGACAGAGGAUAUACGUAUAAAUAUCCUUACAUGAGGAUCACCCAUGUAGAAGGCUGUCCUAUCUAAGUCGGAAACGAC | 0.00596 | 0.0103 |  |  |
| GGAUCUGAAACAGAUCCAAUACGAACAUGAGGAUCACCCAUGUAGGAUAUGCUACUCAAAGAGUAGCAGAAGGACAUGUGUCUU | 0.0243 | 0.147 |  |  |
| CGGUCGAUGUAAGGAUAUCGACUGGAUAACAGUCGAGAAGGUACAUGAGGAUCACCCAUGUAAUCCAAUAAUAAAUAACGACCG | 0.0114 | 0.0232 |  |  |
| UGACCCAUGACAUGAGAUGACAUGAGGAUCACCCAUGUUUACAAGGAUAUGUUGGUCAAAGGUCGGCAGAAGGUGUAAUGGGAU | 0.049 | 0.128 |  |  |
| CUAAAUUAGUAGAAGGACGGAGAGUAAGAAGUCGUAGGAUAUACAUAAGACAUGAGGAUCACCCAUGUGUGUAUGUUGGGUAUG | 0.00654 | 0.00665 |  |  |
| GGAUGACAUAGUCAUCCUUAACGAACAUGAGGAUCACCCAUGUAGGAUAUGCUACUCAAAGAGUAGCAGAAGGGCAUGUGUCUU | 0.0306 | 0.0688 |  |  |
| UGGCGCAUGUGAGGAUAUAGUGGGUAGUAACUACUAGAAGGUACAUGAGGAUCACCCAUGUACUUGGGUUUGUCAGGAACUCCU | 0.00657 | 0.00833 |  |  |
| GGUCCAAUAUGAGGAUAUAGCAUCUUAUUGAUGCUAGAAGGCGUGUCGGUAGACAUGAGGAUCACCCAUGUAUUACAAUGGACC |  |  | 0.11 | 0.0294 |
